Data taken from ChEMBL document CHEMBL1157608, “The discovery of 4-{1-[({2,5-dimethyl-4-[4-(trifluoromethyl)benzyl]-3-thienyl}carbonyl)amino]cyclopropyl}benzoic acid (MK-2894), a potent and selective prostaglandin E2 subtype 4 receptor antagonist” (J Med Chem, 2010).

Key:
[1] = target: T1, Prostaglandin E2 receptor EP1 subtype (Homo sapiens, UniProt P34995); assay: Displacement of [3H]PGE2 from human EP1 receptor expressed in HEK293-EBNA cells by scintillation counting; format: cell-based
T1 sequence (P34995 whole entry): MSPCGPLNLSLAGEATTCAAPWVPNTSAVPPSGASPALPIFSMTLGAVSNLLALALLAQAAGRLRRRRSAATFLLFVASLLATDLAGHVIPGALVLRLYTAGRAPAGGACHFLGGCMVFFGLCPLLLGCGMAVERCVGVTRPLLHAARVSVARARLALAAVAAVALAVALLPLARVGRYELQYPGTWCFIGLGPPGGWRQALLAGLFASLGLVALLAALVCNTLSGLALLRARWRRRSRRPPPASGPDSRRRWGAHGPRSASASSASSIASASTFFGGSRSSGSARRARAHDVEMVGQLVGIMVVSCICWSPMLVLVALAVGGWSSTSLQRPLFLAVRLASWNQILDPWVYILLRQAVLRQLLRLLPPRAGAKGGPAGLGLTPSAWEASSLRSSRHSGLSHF
Procedure, shortened: (§1)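 Radioligand binding on membranes from HEK 293(EBNA) clonal lines overexpressing each prostanoid receptor, using the respective 3H-prostaglandin or thromboxane ligand; EP4 binding also run with 10% human serum; Ki as means of at least three experiments (rEP2, rEP3 n = 1).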

[2] = target: T2, Prostaglandin E2 receptor EP4 subtype (Homo sapiens, UniProt P35408); assay: Displacement of [3H]PGE2 from human EP4 receptor expressed in HEK293-EBNA cells by scintillation counting; format: cell-based; procedure, shortened: as §1
Prostacyclin receptor = Prostacyclin receptor (Homo sapiens, UniProt P43119); assay: Displacement of [3H]iloprost from human IP receptor expressed in HEK293-EBNA cells by scintillation counting; format: cell-based; procedure, shortened: as §1
[3] = target: Prostaglandin E2 receptor EP2 subtype (Homo sapiens, UniProt P43116); assay: Displacement of [3H]PGE2 from human EP2 receptor expressed in HEK293-EBNA cells by scintillation counting; format: cell-based; procedure, shortened: as §1
[4] = target: T3, Prostaglandin E2 receptor EP3 subtype (Homo sapiens, UniProt P43115); assay: Displacement of [3H]PGE2 from human EP3 receptor expressed in HEK293-EBNA cells by scintillation counting; format: cell-based; procedure, shortened: as §1
T3 sequence (P43115 whole entry): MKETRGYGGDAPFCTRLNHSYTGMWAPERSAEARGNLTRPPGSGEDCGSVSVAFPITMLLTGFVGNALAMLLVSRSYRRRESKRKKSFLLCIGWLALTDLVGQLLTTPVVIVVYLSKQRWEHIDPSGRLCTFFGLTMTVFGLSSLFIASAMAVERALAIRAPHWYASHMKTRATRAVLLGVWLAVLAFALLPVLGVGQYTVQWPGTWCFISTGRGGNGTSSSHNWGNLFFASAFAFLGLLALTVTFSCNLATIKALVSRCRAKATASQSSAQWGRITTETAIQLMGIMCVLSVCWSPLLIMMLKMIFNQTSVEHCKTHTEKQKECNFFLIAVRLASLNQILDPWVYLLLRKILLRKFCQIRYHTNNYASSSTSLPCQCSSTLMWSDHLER

[5] = target: T2, Prostaglandin E2 receptor EP4 subtype; assay: Antagonist activity at human EP4 receptor expressed in HEK293 cells assessed as inhibition of PGE2-induced cAMP accumulation by scintillation proximity assay; format: functional, cell-based
Procedure, shortened: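 HEK 293 cells; inhibition of PGE2-induced cAMP accumulation measured, with and without 10% human serum; means of at least three experiments.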

[6] = target: T4, Prostaglandin D2 receptor (Homo sapiens, UniProt Q13258); assay: Displacement of [3H]PGD2 from human DP1 receptor expressed in HEK293-EBNA cells by scintillation counting; format: cell-based; procedure, shortened: as §1
T4 sequence (Q13258 whole entry): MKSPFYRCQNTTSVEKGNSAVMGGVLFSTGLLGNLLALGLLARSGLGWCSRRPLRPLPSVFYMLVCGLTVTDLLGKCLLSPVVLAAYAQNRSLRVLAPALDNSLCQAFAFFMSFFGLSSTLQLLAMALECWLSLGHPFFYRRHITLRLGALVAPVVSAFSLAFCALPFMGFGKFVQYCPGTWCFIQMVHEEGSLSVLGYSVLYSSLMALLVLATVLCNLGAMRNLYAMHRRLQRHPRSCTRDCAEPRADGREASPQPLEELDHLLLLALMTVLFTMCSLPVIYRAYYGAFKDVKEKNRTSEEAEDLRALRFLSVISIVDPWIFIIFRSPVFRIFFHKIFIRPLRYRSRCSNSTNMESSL

Thromboxane A2 receptor = target: T5, Thromboxane A2 receptor (Homo sapiens, UniProt P21731); assay: Displacement of [3H]SQ29548 from human TP receptor expressed in HEK293-EBNA cells by scintillation counting; format: cell-based; procedure, shortened: as §1
T5 sequence (P21731 whole entry): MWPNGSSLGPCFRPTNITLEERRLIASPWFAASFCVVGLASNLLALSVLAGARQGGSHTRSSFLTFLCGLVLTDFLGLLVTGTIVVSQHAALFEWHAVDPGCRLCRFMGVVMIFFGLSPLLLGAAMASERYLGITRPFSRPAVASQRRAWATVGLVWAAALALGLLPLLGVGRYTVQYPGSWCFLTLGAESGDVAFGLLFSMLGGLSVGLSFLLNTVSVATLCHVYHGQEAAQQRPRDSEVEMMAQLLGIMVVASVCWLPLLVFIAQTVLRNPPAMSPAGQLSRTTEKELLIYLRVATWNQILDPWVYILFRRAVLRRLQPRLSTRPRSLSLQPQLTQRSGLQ

[7] = target: Prostaglandin F2-alpha receptor (Homo sapiens, UniProt P43088); assay: Displacement of [3H]PGF2alpha from human FP receptor expressed in HEK293-EBNA cells by scintillation counting; format: cell-based; procedure, shortened: as §1
[8] = target: T6, Prostaglandin D2 receptor 2 (Homo sapiens, UniProt Q9Y5Y4); assay: Displacement of [3H]PGD2 from human DP2 receptor expressed in HEK293-EBNA cells by scintillation counting; format: cell-based; procedure, shortened: as §1
T6 sequence (Q9Y5Y4 whole entry): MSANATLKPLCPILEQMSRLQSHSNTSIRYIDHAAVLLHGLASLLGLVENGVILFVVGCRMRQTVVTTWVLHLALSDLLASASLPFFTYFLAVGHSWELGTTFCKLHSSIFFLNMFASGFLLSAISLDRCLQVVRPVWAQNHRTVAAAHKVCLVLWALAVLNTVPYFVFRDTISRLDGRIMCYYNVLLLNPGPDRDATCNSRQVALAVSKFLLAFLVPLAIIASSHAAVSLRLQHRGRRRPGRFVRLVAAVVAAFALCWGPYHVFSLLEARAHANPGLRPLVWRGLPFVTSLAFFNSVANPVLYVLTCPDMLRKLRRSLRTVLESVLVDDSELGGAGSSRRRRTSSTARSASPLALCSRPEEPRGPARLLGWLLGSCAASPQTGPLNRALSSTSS

Rattus norvegicus [9] = species on record: Rattus norvegicus; assay: Analgesic activity against complete Freund's adjuvant-induced Sprague-Dawley rat inflammatory pain assessed as inhibition of chronic paw swelling; format: functional
Procedure, shortened: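 Adjuvant-induced arthritis in rats: CFA injected into primary paw on day 0; oral dosing in 0.5% methocel once daily for 9 days starting day 9; secondary paw swelling measured; plasma levels taken 24 h after final dose; n = 7/group; 1-way ANOVA/Dunnett's vs vehicle.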

Rattus norvegicus [10] = assay: Analgesic activity in po dosed Sprague-Dawley rat assessed as inhibition of carrageenan-induced mechanical hyperalgesia relative to control; format: functional
Procedure, shortened: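 SD rats given subplantar carrageenan; compound dosed orally as a single dose; mechanical hyperalgesia read at 3 h post carrageenan, 1 h post dose; inhibition expressed vs vehicle control; n = 10-20/group; 1-way ANOVA/Dunnett's.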

Sequence of Prostacyclin receptor (P43119 whole entry): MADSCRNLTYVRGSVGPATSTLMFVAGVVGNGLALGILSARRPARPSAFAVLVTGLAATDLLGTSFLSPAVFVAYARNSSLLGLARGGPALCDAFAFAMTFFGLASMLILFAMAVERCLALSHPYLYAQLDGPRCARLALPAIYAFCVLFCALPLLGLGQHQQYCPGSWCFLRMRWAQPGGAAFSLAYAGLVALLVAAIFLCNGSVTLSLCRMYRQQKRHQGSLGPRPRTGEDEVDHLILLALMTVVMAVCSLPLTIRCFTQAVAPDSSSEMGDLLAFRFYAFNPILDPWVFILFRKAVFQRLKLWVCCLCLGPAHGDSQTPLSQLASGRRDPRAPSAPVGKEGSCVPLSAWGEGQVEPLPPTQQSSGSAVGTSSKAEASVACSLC
Sequence of Prostaglandin F2-alpha receptor (P43088 whole entry): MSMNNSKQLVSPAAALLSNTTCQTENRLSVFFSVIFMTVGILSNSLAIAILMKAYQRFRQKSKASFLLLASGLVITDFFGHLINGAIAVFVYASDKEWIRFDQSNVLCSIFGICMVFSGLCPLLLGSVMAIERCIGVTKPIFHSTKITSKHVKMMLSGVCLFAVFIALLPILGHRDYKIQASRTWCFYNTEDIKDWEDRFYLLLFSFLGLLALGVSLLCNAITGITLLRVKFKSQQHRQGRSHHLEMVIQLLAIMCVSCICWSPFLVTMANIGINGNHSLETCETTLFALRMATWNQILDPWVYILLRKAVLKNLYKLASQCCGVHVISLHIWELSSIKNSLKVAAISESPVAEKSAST
Sequence of Prostaglandin E2 receptor EP2 subtype (P43116 whole entry): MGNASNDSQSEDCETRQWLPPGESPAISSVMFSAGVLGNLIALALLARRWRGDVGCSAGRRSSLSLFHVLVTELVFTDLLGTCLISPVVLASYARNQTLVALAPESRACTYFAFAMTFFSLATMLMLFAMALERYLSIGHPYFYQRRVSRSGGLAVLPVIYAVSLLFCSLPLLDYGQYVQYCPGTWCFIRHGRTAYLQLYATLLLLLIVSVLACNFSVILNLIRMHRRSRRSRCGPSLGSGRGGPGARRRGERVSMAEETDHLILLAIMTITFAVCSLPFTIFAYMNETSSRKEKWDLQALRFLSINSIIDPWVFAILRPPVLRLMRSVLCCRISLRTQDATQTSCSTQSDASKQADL
T2 sequence (P35408 whole entry): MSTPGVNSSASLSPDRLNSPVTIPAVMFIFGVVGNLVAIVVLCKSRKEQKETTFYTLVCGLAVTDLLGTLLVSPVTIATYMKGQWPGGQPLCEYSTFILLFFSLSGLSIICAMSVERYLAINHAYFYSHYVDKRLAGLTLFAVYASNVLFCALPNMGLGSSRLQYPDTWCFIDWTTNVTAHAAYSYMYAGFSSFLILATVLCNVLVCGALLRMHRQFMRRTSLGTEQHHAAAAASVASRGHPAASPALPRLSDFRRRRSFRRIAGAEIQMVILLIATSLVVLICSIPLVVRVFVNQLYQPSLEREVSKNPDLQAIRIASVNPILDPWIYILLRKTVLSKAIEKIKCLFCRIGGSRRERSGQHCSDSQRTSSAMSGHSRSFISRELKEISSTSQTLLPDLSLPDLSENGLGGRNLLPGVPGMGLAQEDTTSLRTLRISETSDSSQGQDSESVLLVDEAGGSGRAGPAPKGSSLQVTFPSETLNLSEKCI

Row | Ki [1] [nM] | Ki [2] [nM] | Ki (Prostacyclin receptor) [nM] | Ki [3] [nM] | Ki [4] [nM] | IC50 [5] [nM] | Ki [6] [nM] | Ki (Thromboxane A2 receptor) [nM] | Ki [7] [nM] | Ki [8] [nM] | Compound | ED50 (Rattus norvegicus [9]) | inhibition (INH) (Rattus norvegicus [10]) [%]
1 | > 3460 | 2.5 | > 3460 | 800 | > 3460 | 4.7 | > 3460 | > 3460 | > 3460 | > 3460 | Cc1sc(C)c(C(=O)N[C@@H](C)c2ccc(C(=O)O)cc2)c1Cc1cccc(C(F)(F)F)c1 | – | –
2 | – | – | – | – | – | – | – | – | – | – | CS(=O)(=O)c1ccc(C2=C(c3ccc(F)c(F)c3)C(=O)OC2)cc1 | 0.5 mg/kg | 70
3 | > 2120 | 2.9 | > 2120 | 202 | > 2120 | 5.4 | > 2120 | > 2120 | > 2120 | > 2120 | Cc1sc(C)c(C(=O)N[C@@H](C)c2ccc(C(=O)O)cc2)c1Cc1ccc(Cl)cc1 | – | –
4 | > 456 | – | > 456 | 746 | > 456 | 3.6 | > 456 | > 456 | > 456 | > 456 | C[C@H](NC(=O)c1c(Cl)sc(Cl)c1Cc1cccc(Cl)c1)c1ccc(C(=O)O)cc1 | – | –
5 | > 5470 | – | > 5470 | 1190 | > 5470 | 4.5 | > 5470 | > 5470 | > 5470 | > 5470 | Cc1sc(C)c(C(=O)N[C@@H](C)c2ccc(C(=O)O)cc2)c1Cc1ccc(C(F)(F)F)cc1 | – | –
6 | > 224 | 0.87 | > 224 | 384 | > 224 | 1.8 | > 224 | > 224 | > 224 | > 224 | C[C@@H](NC(=O)c1c(Cl)sc(Cl)c1Cc1cccc(Cl)c1)c1ccc(C(=O)O)cc1 | – | –
7 | > 2230 | – | > 2230 | 467 | > 2230 | 8.6 | > 2230 | > 2230 | > 2230 | > 2230 | Cc1sc(C)c(C(=O)N[C@@H](C)c2ccc(C(=O)O)cc2)c1Cc1cccc(Cl)c1 | – | –
8 | > 628 | 0.72 | > 628 | 43 | > 628 | 1.6 | > 628 | > 628 | > 628 | > 628 | O=C(O)c1ccc(CNC(=O)c2c(Cl)sc(Cl)c2Cc2cccc(Cl)c2)cc1 | – | –
9 | – | – | – | – | – | – | – | – | – | – | COc1cccc(OC)c1C1(C(=O)NS(=O)(=O)Cc2ccc(N3Cc4c(c(OCC(F)(F)F)c5cccnc5c4OCC(F)(F)F)C3=O)c(C)c2)CC1 | 0.003 mg/kg/day | –
10 | > 501 | 0.63 | > 501 | > 29000 | > 501 | 2.3 | > 501 | > 501 | > 501 | > 501 | Cc1sc(C)c(C(=O)NC2(c3ccc(-c4nn[nH]n4)cc3)CC2)c1Cc1ccc(C(F)(F)F)cc1 | – | –
11 | > 4990 | 0.75 | > 4990 | > 29100 | > 4990 | – | > 4990 | > 4990 | > 4990 | > 4990 | Cc1sc(C)c(C(=O)NC2(c3ccc(C(=O)O)cc3)CC2)c1Cc1cccc(C(F)(F)F)c1 | – | –
12 | – | – | – | – | – | – | – | – | – | – | CS(=O)(=O)c1ccc(C2=C(c3ccccc3)C(=O)OC2)cc1 [ROFECOXIB] | 0.7 mg/kg | –
13 | > 7280 | 6.4 | > 7280 | 16 | > 7280 | 12 | > 7280 | > 7280 | > 7280 | > 7280 | C[C@H](NC(=O)c1cscc1Cc1cccc(Cl)c1)c1ccc(C(=O)O)cc1 | – | –
